ChEMBL document CHEMBL1140069, “In vitro antifungal activity of polyfunctionalized 2-(hetero)arylquinolines prepared through imino Diels-Alder reactions” (2008)
Values after ≈ are worked out from the molar mass of the structure shown.

Key:
Format in all cases: functional
[1] = system: Trichophyton mentagrophytes; assay: Antifungal activity against Trichophyton mentagrophytes ATCC 9972 after 48 hrs by broth microdilution technique; conditions: ATCC 9972, 48 h
Outline: (§1)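 CLSI broth microdilution: M-27 A2 for yeasts and M-38 A for filamentous fungi. Medium is RPMI-1640 buffered to pH 7.0 with MOPS. Compound is diluted twofold from 250 to 0.98, final DMSO ≤2%. Inoculum is 1–5 × 10³ CFU/mL. Plates are incubated at 35 °C in a moist, dark chamber and read visually at 48 h. MIC100 is the lowest concentration giving total growth inhibition versus drug-free control.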

Candida albicans = assay: Antifungal activity against Candida albicans ATCC 10231 after 48 hrs by broth microdilution technique; conditions: ATCC 10231, 48 h; outline: as §1
Saccharomyces cerevisiae = assay: Antifungal activity against Saccharomyces cerevisiae ATCC 9763 after 48 hrs by broth microdilution technique; conditions: ATCC 9763, 48 h; outline: as §1
Trichophyton rubrum = assay: Antifungal activity against Trichophyton rubrum C110 after 48 hrs by broth microdilution technique; conditions: read-out: MIC; outline: as §1
Nannizzia gypsea = assay: Antifungal activity against Microsporum gypseum C115 after 48 hrs by broth microdilution technique; outline: as §1
Aspergillus fumigatus = assay: Antifungal activity against Aspergillus fumigatus ATTC 26934 after 48 hrs by broth microdilution technique; outline: as §1
Cryptococcus neoformans = assay: Antifungal activity against Cryptococcus neoformans ATCC 32264 after 48 hrs by broth microdilution technique; conditions: ATCC 32264, 48 h; outline: as §1
Aspergillus flavus = assay: Antifungal activity against Aspergillus flavus ATCC 9170 after 48 hrs by broth microdilution technique; conditions: ATCC 9170, 48 h; outline: as §1
Aspergillus niger = assay: Antifungal activity against Aspergillus niger ATCC 9029 after 48 hrs by broth microdilution technique; conditions: ATCC 9029, 48 h; outline: as §1

Row | MIC [1] [µg/mL] | MIC (Candida albicans) [µg/mL] | MIC (Saccharomyces cerevisiae) [µg/mL] | MIC (Trichophyton rubrum) [µg/mL] | MIC (Nannizzia gypsea) [µg/mL] | MIC (Aspergillus fumigatus) [µg/mL] | MIC (Cryptococcus neoformans) [µg/mL] | MIC (Aspergillus flavus) [µg/mL] | MIC (Aspergillus niger) [µg/mL] | Compound
1 | > 250 | > 250 | > 250 | > 250 | > 250 | > 250 | > 250 | > 250 | > 250 | CCc1ccc2nc(-c3cccc([N+](=O)[O-])c3)ccc2c1
2 | > 250 | > 250 | > 250 | > 250 | > 250 | > 250 | > 250 | > 250 | > 250 | CCc1ccc2ccc(-c3ccc4c(c3)OCO4)nc2c1
3 | 250 (≈ 1140 µM) | > 250 | > 250 | 250 (≈ 1140 µM) | 250 (≈ 1140 µM) | > 250 | 250 (≈ 1140 µM) | > 250 | > 250 | Cc1ccc2nc(-c3ccccc3)ccc2c1
4 | > 250 | > 250 | > 250 | > 250 | > 250 | > 250 | > 250 | > 250 | > 250 | O=[N+]([O-])c1cccc(-c2ccc3cc(Cl)ccc3n2)c1
5 | 250 (≈ 1130 µM) | > 250 | > 250 | 125 (≈ 565 µM) | 125 (≈ 565 µM) | > 250 | > 250 | > 250 | > 250 | Oc1ccc2nc(-c3ccccc3)ccc2c1
6 | 125 (≈ 555 µM) | > 250 | > 250 | 125 (≈ 555 µM) | 125 (≈ 555 µM) | > 250 | > 250 | > 250 | > 250 | COc1ccc2nc(-c3ccco3)ccc2c1

More lines, now with the values behind:

Row | Compound | MIC [1] [µg/mL] | MIC (Candida albicans) [µg/mL] | MIC (Saccharomyces cerevisiae) [µg/mL] | MIC (Trichophyton rubrum) [µg/mL] | MIC (Nannizzia gypsea) [µg/mL] | MIC (Aspergillus fumigatus) [µg/mL] | MIC (Cryptococcus neoformans) [µg/mL] | MIC (Aspergillus flavus) [µg/mL] | MIC (Aspergillus niger) [µg/mL]
7 | O=[N+]([O-])c1ccc2nc(-c3ccccc3)ccc2c1 | > 250 | > 250 | > 250 | > 250 | > 250 | > 250 | > 250 | > 250 | > 250
8 | Cc1cc(-c2cccnc2)nc2ccc(Br)cc12 | 12.5 (≈ 41.8 µM) | > 250 | > 250 | 12.5 (≈ 41.8 µM) | 12.5 (≈ 41.8 µM) | > 250 | 250 (≈ 836 µM) | > 250 | > 250
9 | Fc1ccc2nc(-c3ccccc3)ccc2c1 | 250 (≈ 1120 µM) | > 250 | > 250 | 250 (≈ 1120 µM) | 250 (≈ 1120 µM) | > 250 | > 250 | > 250 | > 250
10 | CCc1cccc2c(C)cc(-c3ccncc3)nc12 | > 250 | > 250 | > 250 | > 250 | > 250 | > 250 | > 250 | > 250 | > 250
11 | Cc1cc(-c2ccccc2)nc2ccccc12 | 12.5 (≈ 57 µM) | > 250 | > 250 | 25 (≈ 114 µM) | 12.5 (≈ 57 µM) | > 250 | 250 (≈ 1140 µM) | > 250 | > 250
12 | c1ccc(-c2ccc3cc4c(cc3n2)OCO4)cc1 | 250 (≈ 1000 µM) | > 250 | > 250 | 250 (≈ 1000 µM) | 250 (≈ 1000 µM) | > 250 | 125 (≈ 501 µM) | > 250 | > 250
13 | Cc1ccc2nc(-c3ccc4c(c3)OCO4)ccc2c1 | > 250 | > 250 | > 250 | > 250 | > 250 | > 250 | > 250 | > 250 | > 250
